Measurements from ChEMBL document CHEMBL1154596, “The effects of C-terminal modifications on the opioid activity of [N-benzylTyr(1)]dynorphin A-(1-11) analogues” (J Med Chem, 2009).

What was measured:
[1] = target: Kappa-type opioid receptor (Rattus norvegicus) (UniProt P34975); assay: Activity at rat kappa opioid receptor expressed in CHO cells assessed as inhibition of adenylyl cyclase activity at 10 uM relative to Dyn A-(1-13)NH2; type: functional, cell-based
Outline: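 CHO cells stably expressing cloned rat KOR. Adenylyl cyclase inhibition was measured with each peptide at 10 μM. Efficacy is expressed relative to the maximal inhibition by the reference agonist Dyn A-(1-13)NH2 (100 nM). Values are mean ± SEM of at least three independent experiments.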

Rattus norvegicus = species on record: Rattus norvegicus; assay: Selectivity ratio of Ki for rat kappa opioid receptor to Ki for rat mu opioid receptor
[2] = Selectivity ratio of Ki for rat kappa opioid receptor to Ki for mouse delta opioid receptor
[3] = target: Kappa-type opioid receptor (Rattus norvegicus, UniProt P34975); assay: Displacement of [3H]diprenorphine from rat kappa opioid receptor expressed in CHO cells; type: cell-based
Sequence of Kappa-type opioid receptor (P34975 whole entry): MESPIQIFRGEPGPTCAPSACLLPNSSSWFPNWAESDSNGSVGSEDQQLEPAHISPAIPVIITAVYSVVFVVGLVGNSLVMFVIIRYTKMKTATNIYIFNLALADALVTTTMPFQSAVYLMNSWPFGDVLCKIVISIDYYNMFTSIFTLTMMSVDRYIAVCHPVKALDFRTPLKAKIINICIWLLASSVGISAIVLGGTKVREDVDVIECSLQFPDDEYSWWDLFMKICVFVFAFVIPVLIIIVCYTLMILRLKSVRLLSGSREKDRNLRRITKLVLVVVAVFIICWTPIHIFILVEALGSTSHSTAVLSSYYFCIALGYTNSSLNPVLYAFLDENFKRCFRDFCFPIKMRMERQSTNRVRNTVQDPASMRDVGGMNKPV
Outline: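 Radioligand competition binding on membranes of CHO cells stably expressing cloned rat KOR, rat MOR or mouse DOR. […] Ki values are mean ± SEM of at least three independent experiments.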

Mu-type opioid receptor = Mu-type opioid receptor (Rattus norvegicus, UniProt P33535); assay: Displacement of [3H]DAMGO from rat mu opioid receptor expressed in CHO cells; type: cell-based
Sequence of Mu-type opioid receptor (P33535 whole entry): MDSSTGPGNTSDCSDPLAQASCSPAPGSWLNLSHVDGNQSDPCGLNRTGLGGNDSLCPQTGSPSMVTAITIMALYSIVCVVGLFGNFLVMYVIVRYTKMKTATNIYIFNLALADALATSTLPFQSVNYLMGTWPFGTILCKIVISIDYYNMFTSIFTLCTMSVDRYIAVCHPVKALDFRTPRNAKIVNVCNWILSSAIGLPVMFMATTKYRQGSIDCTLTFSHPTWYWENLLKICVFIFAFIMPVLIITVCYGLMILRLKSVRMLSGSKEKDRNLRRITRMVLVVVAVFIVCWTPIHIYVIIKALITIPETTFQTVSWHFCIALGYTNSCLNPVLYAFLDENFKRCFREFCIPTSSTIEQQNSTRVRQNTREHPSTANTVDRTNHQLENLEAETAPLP
Outline: (§1)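 Radioligand competition binding on membranes of CHO cells stably expressing cloned rat KOR, rat MOR or mouse DOR. Ki values are mean ± SEM of at least three independent experiments.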

[4] = target: Delta-type opioid receptor (Mus musculus, UniProt P32300); assay: Displacement of [3H]DPDPE from mouse delta opioid receptor expressed in CHO cells; type: cell-based; outline: as §1
Sequence of Delta-type opioid receptor (P32300 whole entry): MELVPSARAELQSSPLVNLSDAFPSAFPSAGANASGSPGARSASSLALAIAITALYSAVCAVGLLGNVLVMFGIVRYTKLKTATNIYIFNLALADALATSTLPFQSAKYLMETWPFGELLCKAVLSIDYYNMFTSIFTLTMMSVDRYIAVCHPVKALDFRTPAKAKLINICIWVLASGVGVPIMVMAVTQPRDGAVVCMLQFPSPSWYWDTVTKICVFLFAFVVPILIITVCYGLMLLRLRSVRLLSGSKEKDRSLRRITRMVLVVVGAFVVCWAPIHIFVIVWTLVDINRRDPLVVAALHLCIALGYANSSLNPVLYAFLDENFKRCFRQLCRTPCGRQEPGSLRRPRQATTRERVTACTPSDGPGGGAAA

Sequence of Kappa-type opioid receptor (Rattus norvegicus) (P34975 whole entry): as the sequence (P34975 whole entry) above

| Structure (SMILES) | inhibition [1] | Ratio Ki (Rattus norvegicus) | Ratio Ki [2] | Ki [3] | Ki (Mu-type opioid receptor) | Ki [4] |
| --- | --- | --- | --- | --- | --- | --- |
| CC(C)C[C@H](NC(=O)[C@H](Cc1ccccc1)NC(=O)CNC(=O)CNC(=O)[C@H](Cc1ccc(O)cc1)NCc1ccccc1)C(=O)N[C@@H](CCCNC(=N)N)C(=O)N(C)[C@@H](CCCNC(=N)N)C(=O)N[C@H](C)C(=O)N[C@@H](CCCNC(=N)N)C(=O)N1CCC[C@@H]1C(=O)N[C@@H](CCCCN)C(N)=O | 70% | 16 | 151 | – | – | – |
| CC(C)C[C@H](NC(=O)[C@H](Cc1ccccc1)NC(=O)CNC(=O)CNC(=O)[C@H](Cc1ccc(O)cc1)NCc1ccccc1)C(=O)N[C@@H](CCCNC(=N)N)C(=O)N[C@@H](CCCNC(=N)N)C(=O)N[C@H](C)C(=O)N[C@@H](CCCNC(=N)N)C(=O)N1CCC[C@@H]1C(=O)N[C@@H](CCCCN)C(N)=O | 70% | 15 | 109 | – | – | – |
| CC(C)C[C@H](NC(=O)[C@H](Cc1ccccc1)NC(=O)CNC(=O)CNC(=O)[C@H](Cc1ccc(O)cc1)NCc1ccccc1)C(=O)N[C@@H](CCCNC(=N)N)C(=O)N[C@@H](CCCNC(=N)N)C(=O)N[C@H](C)C(=O)N[C@@H](CCCNC(=N)N)C(=O)N1CCC[C@H]1C(=O)N[C@@H](CCCCN)C(N)=O | 70% | 11 | 80 | – | – | – |
| CC[C@H](C)[C@H](NC(=O)[C@H](CCCNC(=N)N)N(C)C(=O)[C@H](CCCNC(=N)N)NC(=O)[C@H](CC(C)C)NC(=O)[C@H](Cc1ccccc1)NC(=O)CNC(=O)CNC(=O)[C@H](Cc1ccc(O)cc1)NCc1ccccc1)C(=O)N[C@@H](CCCNC(=N)N)C(=O)N1CCC[C@@H]1C(=O)N[C@@H](CCCCN)C(N)=O | 70% | – | – | – | – | – |
| CC(C)C[C@H](NC(=O)[C@H](Cc1ccccc1)NC(=O)CNC(=O)CNC(=O)[C@H](Cc1ccc(O)cc1)NCc1ccccc1)C(=O)N[C@@H](CCCNC(=N)N)C(=O)N(C)[C@@H](CCCNC(=N)N)C(=O)N[C@H](C)C(=O)N[C@@H](CCCNC(=N)N)C(=O)N1CCC[C@H]1C(=O)N[C@@H](CCCCN)C(N)=O | 70% | 14 | 147 | – | – | – |
| CC[C@H](C)[C@H](NC(=O)[C@H](CCCNC(=N)N)N(C)C(=O)[C@H](CCCNC(=N)N)NC(=O)[C@H](CC(C)C)NC(=O)[C@H](Cc1ccccc1)NC(=O)CNC(=O)CNC(=O)[C@H](Cc1ccc(O)cc1)NCc1ccccc1)C(=O)N[C@@H](CCCNC(=N)N)C(=O)N1CCC[C@H]1C(=O)N[C@@H](CCCCN)C(N)=O | 70% | – | – | – | – | – |
| CC(=O)NC[C@H](NC(=O)[C@H](CCCNC(=N)N)NC(=O)[C@H](CCCNC(=N)N)NC(=O)[C@@H](CC(N)=O)NC(=O)[C@H](Cc1ccccc1)NC(=O)CNC(=O)CNC(=O)[C@H](Cc1ccc(O)cc1)NCc1ccccc1)C(=O)N[C@@H](CCCNC(=N)N)C(=O)N1CCC[C@H]1C(=O)N[C@@H](CCCCN)C(N)=O | – | 25 | 149 | 66.9 nM | 1660 nM | > 10000 nM |
